Active and inactive are the calls of the source. The calls are words filed in the database; no cut-off is given here.
test system: Trypanosoma brucei rhodesiense; assay: Antitrypanosomal activity against Trypanosoma brucei rhodesiense STIB900 infected in NMRI mouse assessed as host survival after 60 days at 20 mg/kg, ip qd for 4 days administered after 3 to 6 days postinfection; format: functional, organism-based; parameters: dose 20 mg/kg; conditions: not given
Method in brief: (§1)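 Female NMRI mice infected ip with 2 10^4 bloodstream STIB900 forms; groups of four dosed ip (4 × 20 mg/kg) or orally (4 × 50 mg/kg) on days 3–6 post-infection; untreated infected controls. Tail-blood parasitemia followed to day 60; surviving aparasitemic mice at day 60 counted cured; mean survival and relapse days recorded.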

| Structure (SMILES) | Activity |
| --- | --- |
| c1ccc(CON2CCN=C2Nc2ccc(Nc3ccc(NC4=NCCN4OCc4ccccc4)cc3)cc2)cc1 | inactive |
| CON1CCN=C1Nc1ccc(Nc2ccc(NC3=NCCN3OC)cc2)cc1 | inactive |
| CCON1CCN=C1Nc1ccc(Nc2ccc(NC3=NCCN3OCC)cc2)cc1 | inactive |
| c1cc(Nc2ccc(NC3=NCCN3OC3CCCCO3)cc2)ccc1NC1=NCCN1OC1CCCCO1 (stereo not given) | inactive |
| ON1CCN=C1Nc1ccc(Nc2ccc(NC3=NCCN3O)cc2)cc1 | inactive |

test system: Trypanosoma brucei rhodesiense; assay: Antitrypanosomal activity against Trypanosoma brucei rhodesiense STIB900 infected in NMRI mouse assessed as host survival after 60 days at 50 mg/kg, po qd for 4 days administered after 3 to 6 days postinfection; format: functional, organism-based; parameters: dose 50 mg/kg; conditions: not given; method in brief: as §1

| Structure (SMILES) | Activity |
| --- | --- |
| c1ccc(CON2CCN=C2Nc2ccc(Nc3ccc(NC4=NCCN4OCc4ccccc4)cc3)cc2)cc1 | inactive |
| CON1CCN=C1Nc1ccc(Nc2ccc(NC3=NCCN3OC)cc2)cc1 | inactive |
| CCON1CCN=C1Nc1ccc(Nc2ccc(NC3=NCCN3OCC)cc2)cc1 | inactive |
| c1cc(Nc2ccc(NC3=NCCN3OC3CCCCO3)cc2)ccc1NC1=NCCN1OC1CCCCO1 (stereo not given) | inactive |
| ON1CCN=C1Nc1ccc(Nc2ccc(NC3=NCCN3O)cc2)cc1 | inactive |

test system: Leishmania donovani; assay: Antiprotozoal activity against amastigotes of Leishmania donovani MHOM/ET/67/L82 by alamar blue assay; format: functional, organism-based; conditions: not given
Method in brief: (§2)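 Alamar blue read-out; IC50 determined against bloodstream-form STIB900 trypanosomes, axenically grown L. donovani MHOM/ET/67/L82 amastigotes, or rat skeletal myoblast L-6 cells (cytotoxicity).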

| Structure (SMILES) | IC50 [µM] |
| --- | --- |
| c1ccc(CON2CCN=C2Nc2ccc(Nc3ccc(NC4=NCCN4OCc4ccccc4)cc3)cc2)cc1 | 104 |
| CON1CCN=C1Nc1ccc(Nc2ccc(NC3=NCCN3OC)cc2)cc1 | 39 |
| CCON1CCN=C1Nc1ccc(Nc2ccc(NC3=NCCN3OCC)cc2)cc1 | 62 |
| c1cc(Nc2ccc(NC3=NCCN3OC3CCCCO3)cc2)ccc1NC1=NCCN1OC1CCCCO1 (stereo not given) | 41 |
| ON1CCN=C1Nc1ccc(Nc2ccc(NC3=NCCN3O)cc2)cc1 | 58 |

test system: L6; assay: Cytotoxicity against rat L6 cells; format: cell-based; conditions: not given; method in brief: as §2

| Structure (SMILES) | IC50 [µM] |
| --- | --- |
| c1ccc(CON2CCN=C2Nc2ccc(Nc3ccc(NC4=NCCN4OCc4ccccc4)cc3)cc2)cc1 | 11 |
| CON1CCN=C1Nc1ccc(Nc2ccc(NC3=NCCN3OC)cc2)cc1 | 54 |
| CCON1CCN=C1Nc1ccc(Nc2ccc(NC3=NCCN3OCC)cc2)cc1 | 40 |
| c1cc(Nc2ccc(NC3=NCCN3OC3CCCCO3)cc2)ccc1NC1=NCCN1OC1CCCCO1 (stereo not given) | 20 |
| ON1CCN=C1Nc1ccc(Nc2ccc(NC3=NCCN3O)cc2)cc1 | 92 |

test system: Plasmodium falciparum; assay: Antiprotozoal activity against chloroquine and pyrimethamine-resistant erythrocytic stages of Plasmodium falciparum K1 by [3H]hypoxanthine incorporation assay; format: functional, organism-based; conditions: not given
Method in brief: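 P. falciparum K1 (chloroquine- and pyrimethamine-resistant) erythrocytic stages; IC50 determined by [3H]hypoxanthine incorporation assay.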

| Structure (SMILES) | IC50 [µM] |
| --- | --- |
| c1ccc(CON2CCN=C2Nc2ccc(Nc3ccc(NC4=NCCN4OCc4ccccc4)cc3)cc2)cc1 | 0.2 |
| CON1CCN=C1Nc1ccc(Nc2ccc(NC3=NCCN3OC)cc2)cc1 | 0.45 |
| CCON1CCN=C1Nc1ccc(Nc2ccc(NC3=NCCN3OCC)cc2)cc1 | 0.59 |
| c1cc(Nc2ccc(NC3=NCCN3OC3CCCCO3)cc2)ccc1NC1=NCCN1OC1CCCCO1 (stereo not given) | 0.75 |
| ON1CCN=C1Nc1ccc(Nc2ccc(NC3=NCCN3O)cc2)cc1 | 0.055 |

test system: not listed separately; assay: Selectivity index, ratio of IC50 for rat L6 cells to IC50 for Trypanosoma brucei rhodesiense STIB900; format: toxicity, cell-based; conditions: L6 cells versus Trypanosoma brucei rhodesiense STIB900, read-out: Ratio IC50
Method in brief: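 Selectivity index = IC50 (rat L-6 myoblasts)/IC50 (T. b. rhodesiense STIB900 bloodstream forms). Both IC50 values were determined by Alamar blue assay.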

| Structure (SMILES) | selectivity ratio |
| --- | --- |
| c1ccc(CON2CCN=C2Nc2ccc(Nc3ccc(NC4=NCCN4OCc4ccccc4)cc3)cc2)cc1 | 34.7 |
| CON1CCN=C1Nc1ccc(Nc2ccc(NC3=NCCN3OC)cc2)cc1 | 65.6 |
| CCON1CCN=C1Nc1ccc(Nc2ccc(NC3=NCCN3OCC)cc2)cc1 | 55 |
| c1cc(Nc2ccc(NC3=NCCN3OC3CCCCO3)cc2)ccc1NC1=NCCN1OC1CCCCO1 (stereo not given) | 17 |
| ON1CCN=C1Nc1ccc(Nc2ccc(NC3=NCCN3O)cc2)cc1 | 236 |

test system: Trypanosoma brucei rhodesiense; assay: Antiprotozoal activity against bloodstream forms of Trypanosoma brucei rhodesiense STIB900 by alamar blue assay; format: functional, organism-based; conditions: not given; method in brief: as §2

| Structure (SMILES) | IC50 [µM] |
| --- | --- |
| c1ccc(CON2CCN=C2Nc2ccc(Nc3ccc(NC4=NCCN4OCc4ccccc4)cc3)cc2)cc1 | 0.32 |
| CON1CCN=C1Nc1ccc(Nc2ccc(NC3=NCCN3OC)cc2)cc1 | 0.83 |
| CCON1CCN=C1Nc1ccc(Nc2ccc(NC3=NCCN3OCC)cc2)cc1 | 0.73 |
| c1cc(Nc2ccc(NC3=NCCN3OC3CCCCO3)cc2)ccc1NC1=NCCN1OC1CCCCO1 (stereo not given) | 1.18 |
| ON1CCN=C1Nc1ccc(Nc2ccc(NC3=NCCN3O)cc2)cc1 | 0.37 |

test system: Trypanosoma brucei rhodesiense; assay: Antitrypanosomal activity against Trypanosoma brucei rhodesiense STIB900 infected in NMRI mouse assessed as day of host death after 60 days at 20 mg/kg, ip qd for 4 days administered after 3 to 6 days postinfection; format: functional; conditions: route intraperitoneal
Method in brief: (§3)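 Female NMRI mice infected ip with 2 104 bloodstream forms of T. b. rhodesiense STIB900. Groups of four mice were treated ip (4 × 20 mg/kg) or po (4 × 50 mg/kg) on four consecutive days, days 3–6 postinfection. Untreated infected controls were included. Tail blood parasitemia was monitored to day 60. Day of death was recorded (cured mice counted as >60) to give mean survival days.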

| Structure (SMILES) | Activity [days] |
| --- | --- |
| c1ccc(CON2CCN=C2Nc2ccc(Nc3ccc(NC4=NCCN4OCc4ccccc4)cc3)cc2)cc1 | 7 |
| CON1CCN=C1Nc1ccc(Nc2ccc(NC3=NCCN3OC)cc2)cc1 | 7 |
| CCON1CCN=C1Nc1ccc(Nc2ccc(NC3=NCCN3OCC)cc2)cc1 | 7 |
| c1cc(Nc2ccc(NC3=NCCN3OC3CCCCO3)cc2)ccc1NC1=NCCN1OC1CCCCO1 (stereo not given) | 7 |
| ON1CCN=C1Nc1ccc(Nc2ccc(NC3=NCCN3O)cc2)cc1 | 25.3 |

test system: Trypanosoma cruzi; assay: Antiprotozoal activity against trypomastigote forms of Trypanosoma cruzi Tulahuen C2C4 expressing LacZ by colorimetric CPRG assay; conditions: not given

| Structure (SMILES) | IC50 [µM] |
| --- | --- |
| c1ccc(CON2CCN=C2Nc2ccc(Nc3ccc(NC4=NCCN4OCc4ccccc4)cc3)cc2)cc1 | 6.6 |
| CON1CCN=C1Nc1ccc(Nc2ccc(NC3=NCCN3OC)cc2)cc1 | 136 |
| CCON1CCN=C1Nc1ccc(Nc2ccc(NC3=NCCN3OCC)cc2)cc1 | 87 |
| c1cc(Nc2ccc(NC3=NCCN3OC3CCCCO3)cc2)ccc1NC1=NCCN1OC1CCCCO1 (stereo not given) | 24 |
| ON1CCN=C1Nc1ccc(Nc2ccc(NC3=NCCN3O)cc2)cc1 | > 204 |

test system: not listed separately; assay: Selectivity index, ratio of IC50 for rat L6 cells to IC50 for chloroquine and pyrimethamine-resistant erythrocytic stages of Plasmodium falciparum K1; format: toxicity, cell-based; conditions: L6 cells versus Plasmodium falciparum K1 erythrocytic stages, read-out: Ratio IC50
Method in brief: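 Selectivity index = IC50 (rat L-6 myoblasts, Alamar blue assay)/IC50 (P. falciparum K1 erythrocytic stages, [3H]hypoxanthine incorporation assay).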

| Structure (SMILES) | selectivity ratio |
| --- | --- |
| c1ccc(CON2CCN=C2Nc2ccc(Nc3ccc(NC4=NCCN4OCc4ccccc4)cc3)cc2)cc1 | 56 |
| CON1CCN=C1Nc1ccc(Nc2ccc(NC3=NCCN3OC)cc2)cc1 | 120 |
| CCON1CCN=C1Nc1ccc(Nc2ccc(NC3=NCCN3OCC)cc2)cc1 | 68 |
| c1cc(Nc2ccc(NC3=NCCN3OC3CCCCO3)cc2)ccc1NC1=NCCN1OC1CCCCO1 (stereo not given) | 26 |
| ON1CCN=C1Nc1ccc(Nc2ccc(NC3=NCCN3O)cc2)cc1 | 1670 |

test system: Trypanosoma brucei rhodesiense; assay: Antitrypanosomal activity against Trypanosoma brucei rhodesiense STIB900 infected in NMRI mouse assessed as day of host death after 60 days at 50 mg/kg, po qd for 4 days administered after 3 to 6 days postinfection; format: functional; conditions: not given; method in brief: as §3

| Structure (SMILES) | Activity [days] |
| --- | --- |
| c1ccc(CON2CCN=C2Nc2ccc(Nc3ccc(NC4=NCCN4OCc4ccccc4)cc3)cc2)cc1 | 7 |
| CON1CCN=C1Nc1ccc(Nc2ccc(NC3=NCCN3OC)cc2)cc1 | 7 |
| CCON1CCN=C1Nc1ccc(Nc2ccc(NC3=NCCN3OCC)cc2)cc1 | 7 |
| c1cc(Nc2ccc(NC3=NCCN3OC3CCCCO3)cc2)ccc1NC1=NCCN1OC1CCCCO1 (stereo not given) | 7 |
| ON1CCN=C1Nc1ccc(Nc2ccc(NC3=NCCN3O)cc2)cc1 | 7 |

Source: ChEMBL document CHEMBL1649414, “Synthesis and antiprotozoal activity of N-alkoxy analogues of the trypanocidal lead compound 4,4'-bis(imidazolinylamino)diphenylamine with improved human blood-brain barrier permeability” (J Med Chem, 2011)
